Bioassay records (PubChem)
hiPSC survival: enhancers of single-cell hiPSC survival, primary screen, ATPlite luminescence; 100% = ROCK inhibitor wells, 0% = DMSO; AID 602274, 2012; 0.044% of 360,000 active; survival enhancement, % at 20 µM; in the data active means survival enhancement above about 18%;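 further: cells exposed to compounds for 16 hours before the ATP read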
Gli-Sufu block: Gli-Sufu pathway antagonists, primary screen, luciferase luminescence, Sufu-KO-LIGHT cells, uHTS. Sufu-KO-LIGHT fibroblasts, Gli luciferase reporter luminescence. inhibition, % at 5 µM. 0.74% of 340,000 active;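 active means inhibition above about 55%, limit read from the data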;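 further: 0% = DMSO-treated cells and 100% = wells with medium but no cells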
Lipid droplet: inhibitors of hepatocyte lipid droplet formation, primary screen, imaging, high-throughput imaging, BODIPY stain. AML12 mouse hepatocytes, oleate lipid droplets. inhibition, % at 6.5 µM. 0.4% of 240,000 active. AID 1656, 2009;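 active means lipid droplet intensity inhibited by at least 50%, with more than 500 cells counted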
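Material – AML12 mouse liver cells · Also added – oleate loading, 100 µM · Compound dosing – 6.5 µM single-point dosing · Times – overnight treatment with compound plus oleate · Measured by – fluorescence imaging, 20x objective, two fields per well · Read-out – percent inhibition of filter-corrected integrated lipid droplet intensity per well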
697 NFkB inh: inhibitors of PMA/ionomycin-induced NF-kB reporter, 697 cells, primary screen, B-cell NF-kB inhibitor project, cell-based, luminescence, uHTS | AID 435022, 2010 | inhibition, % at 4 µM | 0.33% of 330,000 active | 697 B-cell NF-kB luciferase reporter, 16 h; in the data active means inhibition above about 35%
TAG inh: inhibitors of triacylglycerol accumulation, primary screen, cell-based, uHTS, fluorescence, H9c2; H9c2 cells, Nile Red lipid (TAG) fluorescence; cells loaded with 200 µM oleic acid; 0.66% of 230,000 active; inhibition, % at 12.5 µM;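 active means pattern-corrected inhibition of lipid staining of at least 50% with the nuclear-stain viability signal not falling by more than 50%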;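 further: 0% = DMSO wells and 100% = triacsin C control wells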
Jurkat NFkB inh: inhibitors of induced NF-kB luciferase reporter, primary screen, TCR NF-kB activation inhibitor project, cell-based, luminescence, uHTS; Jurkat, PMA/ionomycin-induced NF-kB luciferase reporter; 0.53% of 330,000 active; inhibition, % at 4 µM; AID 435003, 2010; in the data active means inhibition above about 50%
H9c2 TAG conf: triacylglycerol accumulation inhibitors, retest, confirmation, cell-based, single concentration, Nile Red fluorescence, H9c2; shares compounds with TAG inh; H9c2 lipid accumulation; cells loaded with 200 µM oleic acid; inhibition, % at 12.5 µM; 71% of 990 active; AID 651629, 2012;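 active means mean inhibition across replicates of 40% or more; inactive means mean inhibition below 40%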;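 further: plate controls were DMSO only wells for no effect and Triacsin C treated wells for full effect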
Starred values were filed as active, the others as inactive; x = not tested or not shown. This is a sample that favours compounds with a hit; in the whole collection about 1.8% have one here.

SMILES	hiPSC survival	Gli-Sufu block	Lipid droplet	697 NFkB inh	TAG inh	Jurkat NFkB inh	H9c2 TAG conf
COc1cccc(/C=N/Nc2ncccc2[N+](=O)[O-])c1OC	-0.5	-19.6	0.8	-56.7	12.5	21.3	x
O=C(NCc1ccc(Cl)cc1)C(=O)NCC1OCCN1C(=O)c1ccc(Cl)cc1 (stereo not drawn)	-0.6	4.5	0.8	6.5	4.8	1.1	x
CCOC(=O)N(O)c1ccc(C=Cc2ccccc2)cc1	-0.4	-24.5	x	x	-20.7	x	x
CCOc1cc(CNC(C)(C)C)ccc1OCC(=O)Nc1cccc(C(F)(F)F)c1	0.2	-9.6	14.4	-0.7	52.1*	1.8	63.3*
CC(=O)Nc1ccc(NCc2ccc(C)s2)cc1	-0.3	7.9	x	-46.6	x	-29.4	x
CC(C)(C)c1ccc(/C=N/NC(=O)Cc2c[nH]c3ccccc23)cc1	-3.0	0.0	16.9	-9.4	57.8*	-16.9	42.2*
COc1ccc2c(c1)c(CC(=O)OCC(=O)O)c(C)n2C(=O)c1ccc(Cl)cc1	-0.1	-18.5	24.3	12.1	-1.6	11.2	x
FC(F)(F)c1cc(CCN2C(=S)NC[C@@H]2Cc2ccccc2)cc(C(F)(F)F)c1	-0.3	3.9	-4.4	-19.4	-0.6	-5.0	x
Cc1cc(NC(=O)c2ccccc2F)n(-c2nc3ccccc3[nH]2)n1	-3.3	-4.4	x	5.6	64.1*	8.9	57.0*
Cc1cc(NC(=O)c2c(F)cccc2F)n(-c2nc3ccccc3[nH]2)n1	-1.1	26.9	x	4.4	x	10.5	x
O=C(CSCc1cccc(Br)c1)N=Nc1c(O)[nH]c2ccccc12	-0.4	6.9	x	5.2	0.6	-10.6	x
COc1ccc(C(OC(=O)c2ccco2)C(=O)NC(C)(C)C)cc1OC (stereo not drawn)	-0.1	-2.7	x	x	-6.6	x	x
C[C@H](O)[C@@H]1CN2CCc3c([nH]c4ccc(-c5ccc6c(c5)OCO6)cc34)[C@@H]2C[C@@H]1N(C)C(=O)Nc1cc(Cl)cc(Cl)c1	-1.4	x	x	x	69.7*	x	89.4*
CCCCSc1nnc(-c2ccc(NC(=O)CCc3ccccc3)cc2)n1C	-0.1	9.7	35.5	-4.9	51.5*	5.7	34.2
CC(C)(C)OC(=O)N(CCc1ccccc1)Cc1cccc(OCc2cccc(NC(=O)c3ccccc3)c2)c1	1.3	28.3	x	x	-5.4	x	x
S=C(NCCc1ccccc1)N1CCC2CC1c1cc(-c3ccc4c(c3)OCO4)ccc12 (stereo not drawn)	-1.5	x	x	x	x	x	x
Nc1c(C(=O)Nc2ccccc2)c2nc3ccccc3nc2n1-c1ccc(O)cc1	0.5	-0.7	33.8	9.0	64.4*	5.3	64.6*
CCOc1ccc(N(CC(=O)Nc2ccc(C)cc2)S(=O)(=O)c2c(C)noc2C)cc1	-2.9	7.8	x	12.3	14.0	15.5	x
O=C(COc1ccc2ccccc2c1)NNC(=O)Cc1ccccc1	-0.5	-0.3	-0.1	x	x	x	x
CCCCCNCC(=O)Nc1cccc(C(=O)Nc2cccc(C(F)(F)F)c2)c1	-0.5	8.0	-23.0	8.0	-11.8	-7.7	x
COc1ccc(Nc2oc(-c3ccc(Cl)cc3)nc2C#N)cc1	-1.3	-131.1	x	-90.6	54.4*	10.2	52.1*
c1ccc(COc2ncnc3c2ncn3CCCNC2CCN(Cc3ccccc3)CC2)cc1	-2.3	x	x	x	63.4*	x	35.0
Cc1cccc(NC(=O)c2nc[nH]c2C(=O)NCCCCCCNC(=O)c2[nH]cnc2C(=O)Nc2cccc(C)c2)c1	3.0	-3.4	x	6.4	75.6*	0.1	-2.2
CCC(C)NCC(=O)Nc1ccc(-c2nc3cc(NC(=O)CNC(C)CC)ccc3o2)cc1 (stereo not drawn)	-2.5	1.0	1.7	-28.1	53.2*	-18.3	31.4
Cc1cc(C)c(NC(=S)NCC2CCN(C(C)c3ccccc3)C2)c(C)c1 (stereo not drawn)	-0.7	3.2	-1.9	-18.4	-14.3	0.9	x
SMILES	hiPSC survival	Gli-Sufu block	Lipid droplet	697 NFkB inh	TAG inh	Jurkat NFkB inh	H9c2 TAG conf
Cc1cccc(NC(=O)Nc2nnc([C@@H]3C[C@H](O)[C@@H](CO)O3)s2)c1	1.4	x	x	x	4.2	x	x
COC(=O)c1ccc(C(=O)OC)c(NC(=O)CN2CCN(c3ccc(OC)cc3)CC2)c1	1.4	4.1	-2.2	19.9	56.1*	1.4	20.1
C[C@H]1CN([C@@H](C)CO)C(=O)Cc2cc(NC(=O)CCC(F)(F)F)ccc2O[C@H]1CN(C)S(=O)(=O)c1ccc(Cl)cc1	0.9	-39.6	x	-32.3	63.6*	-2.0	69.2*
COC(=O)[C@]1(CC(C)C)N[C@H](c2ccc(-c3cccc(Cl)c3)cc2)[C@@H]2C(=O)N(C)C(=O)[C@@H]21	-2.4	2.3	x	20.6	60.8*	9.3	35.7
c1ccc(CNc2nc(NCc3ccco3)nc(N3CCOCC3)n2)cc1	1.1	14.9	1.6	-18.7	1.8	8.4	x
COc1cc2nc(NCCCN3CCN(C)CC3)n3nc(-c4ccccc4)nc3c2cc1OC	-2.8	-1.9	12.2	18.3	61.4*	-22.4	40.6*
CCOc1ccc2nc(NC(=O)CN3CCC(n4nnc5cc(F)ccc54)CC3)sc2c1	1.4	6.2	28.1	-37.6	57.7*	-5.8	43.5*
c1ccc(C2Nc3ccccc3-c3nc4ccccc4n32)nc1 (stereo not drawn)	0.6	-8.0	-2.6	-57.0	55.1*	-40.7	15.8
O=C(CN1C2=NCCCN2c2ccccc21)c1ccc([N+](=O)[O-])cc1	-1.0	13.5	4.2	1.1	-4.1	10.6	x
CCOC(=O)[C@H]1[C@H]2COc3ccc(Cl)cc3[C@@H]2N2C(=O)c3cc(Cl)ccc3NC(=O)[C@@]12C	-1.5	16.8	x	-4.9	50.5*	0.9	53.2*
COCCCn1c(SCC(=O)Nc2nc3ccccc3s2)nnc1-c1ccoc1C	-3.8	5.5	-0.4	3.2	50.7*	4.7	34.2
NC(=O)c1ccc(-c2noc(-c3ccccc3F)n2)cc1	0.4	-82.3	x	-181.6	-35.6	-139.2	x
CSc1cc(-c2ccccc2)n(Cc2c(Cl)cccc2Cl)c(=O)c1C#N	0.3	0.1	7.6	-25.3	58.0*	42.7	68.0*
CCOC(=O)[C@H]1[C@H]2COc3ccc(Br)cc3[C@@H]2N2C(=O)c3cc(Br)ccc3NC(=O)[C@@]12C	-1.0	10.3	x	26.1	62.7*	11.0	52.4*
